Hits are enriched below; roughly 2.6% of the tested compounds scored in any of these assays.
SENP8 block-1: SENP8 (human) protease inhibition; 360,000 tested, 0.64% active; Q96LD8; inhibition, % at 20 µM; recombinant SENP8, Nedd8 substrate fluorescence; in the data active = inhibition mostly above about 40%, no sharp cut-off; inactive = mostly below about 27%
SENP1 FRET inh: SENP1 (human) catalytic domain inhibition | Q9P0U3 | recombinant SENP1 catalytic domain, CyPet-SUMO1-YPet FRET cleavage | inhibition, % at 10 µM | 360,000 tested, 0.21% active | AID 624204;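 active = inhibition at least 30% at 10 µM, raw YFP signal under a set limit, fluorescence ratio 0.5 to 1.5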;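 also: 0% = enzyme with DMSO and 100% = no enzyme wells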
Target sequence (Q9P0U3 419-644 limits assumed): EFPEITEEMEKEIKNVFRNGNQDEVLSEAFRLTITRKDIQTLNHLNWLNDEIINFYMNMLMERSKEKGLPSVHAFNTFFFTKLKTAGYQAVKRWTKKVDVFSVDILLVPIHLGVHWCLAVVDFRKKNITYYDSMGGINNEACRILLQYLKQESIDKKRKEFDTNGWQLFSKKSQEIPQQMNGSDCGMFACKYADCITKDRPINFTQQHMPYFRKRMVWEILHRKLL
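Assay system: hSENP1 catalytic domain, recombinant. Amount: SENP1 enzyme, 20 pM final. Schedule: 50 min reaction, RT, dark. Technique: FRET, CFP and YFP emission. Control set: no-enzyme wells low, DMSO-plus-enzyme wells high control.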
SENP8 block-2: SENP8 protease inhibition; Q96LD8; AID 2540; inhibition, % at 10 µM; 330,000 tested, 1.2% active; purified SENP8, Z-RLRGG-aminoluciferin cleavage, luminescence; in the data active = inhibition above about 50%
Platelet DG rel: platelet dense granule release activity | human platelet-rich plasma, SFLLRN dense granule ATP release, luminescence | inhibition, %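 (compounds screened at 7.5 µM in platelet-rich plasma)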 | 300,000 tested, 0.22% active;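 active = mean replicate score, as percent of positive control, at or above 50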
SENP7 inh: SENP7 protease inhibition; Q9BQF6; recombinant SENP7, Z-RLRGG-aminoluciferin luminescence, 40 min; inhibition, % at 5 µM; 330,000 tested, 1.5% active;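 active = inhibition above about 50% at the single test dose, limit read from the data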;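 also: plate controls were DMSO with enzyme for no effect and no enzyme buffer wells for full effect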
SENP6 inh: SENP6 protease inhibition. 330,000 tested, 1.8% active. Q9GZR1. AID 2599. inhibition, % at 10 µM. Recombinant SENP6 catalytic domain, aminoluciferin luminescence;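 active = inhibition above about 50% at the single tested dose, limit read from the data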;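 also: plate controls were DMSO wells with enzyme for no effect and DMSO wells lacking enzyme for full effect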
SENP8 confirm: confirmation of human SENP8 protease inhibitors; Recombinant SENP8, Z-RLRGG-aminoluciferin luminescence, 60 min; 6,200 tested, 40% active; shares compounds with SENP7 inh; inhibition, % at 12.5 µM; AID 488912;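 active = mean inhibition across replicates above about 50%, limit read from the data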
SENP6 conf: human SENP6 inhibition, confirmed | shares compounds with SENP7 inh | recombinant SENP6, Z-RLRGG-aminoluciferin luminescence | inhibition, % at 12.5 µM | 6,200 tested, 58% active
SENP7 confirm: confirmation of human SENP7 protease inhibitors | shares compounds with SENP7 inh | recombinant SENP7, Z-RLRGG-aminoluciferin luminescence, 40 min | inhibition, % at 12.5 µM | 6,200 tested, 69% active
Casp3 SENP sel: selectivity test for SENP inhibitors: human caspase-3 inhibition | shares compounds with SENP7 inh | purified caspase-3, Z-DEVD-aminoluciferin luminescence, 60 min | inhibition, % at 12.5 µM | 6,200 tested, 60% active | AID 488918;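 active = mean inhibition above about 50%, limit read from the data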;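 also: plate controls were enzyme with DMSO for no effect and wells without caspase-3 for full effect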
Target sequence (P42574 28-227 limits assumed): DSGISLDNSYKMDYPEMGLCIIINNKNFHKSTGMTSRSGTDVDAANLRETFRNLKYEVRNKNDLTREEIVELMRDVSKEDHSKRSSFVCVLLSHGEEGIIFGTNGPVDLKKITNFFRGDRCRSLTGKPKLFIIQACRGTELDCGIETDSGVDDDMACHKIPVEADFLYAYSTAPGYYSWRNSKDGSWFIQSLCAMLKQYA
Luc interf: interferes with luciferase luminescence in SENP counter-screen | 6,200 tested, 39% active | inhibition, % at 12.5 µM | shares compounds with SENP7 inh | Pre-incubated SENP8/Z-RLRGG-aminoluciferin, luciferase luminescence interference | AID 488919;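 active = mean inhibition above about 50% when retested at one dose, limit read from the data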;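 also: plate controls were DMSO wells with completed reaction for no effect and substrate without enzyme for full effect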
Active calls of the source: *; x = no result given.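 The calls were made as follows, unless noted: active = mean inhibition above about 50% in the one-dose retest (limit read from the data); inactive = the rest.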

SMILES	SENP8 block-1	SENP1 FRET inh	SENP8 block-2	Platelet DG rel	SENP7 inh	SENP6 inh	SENP8 confirm	SENP6 conf	SENP7 confirm	Casp3 SENP sel	Luc interf
COc1ccc(-c2cc(=O)c3cc(OC)ccc3o2)cc1	-173	-2	88*	-3	98*	92*	9	35	4	25	6
O=C(Nc1cccc2ncccc12)c1cc2ccccc2o1	1	1	-5	6	4	0	x	x	x	x	x
O=C(Nc1ccc(N2CCCC2)c(Cl)c1)c1cccs1	-7	-1	58*	7	49	26	79*	74*	92*	70*	62*
COC(=O)c1cc(C(=O)c2ccc(Cl)cc2)n2c(=O)/c(=C\N(C)C)sc12	-35	-35	3	1	-1	0	x	x	x	x	x
CNC[C@H](Cc1cccc2ccccc12)NC[C@H](CCSC)NCC1CCC(C(C)(C)C)CC1 (some centres undefined)	x	x	-7	x	1	12	x	x	x	x	x
CC1=NN(C(N)=S)C(=O)C1N=Nc1ccc(S(N)(=O)=O)cc1 (centres undefined)	24	2	12	-1	28	51*	23	22	70*	74*	57*
COc1ccc(/C=C/C(=O)c2ccccc2O)cc1	11	1	64*	6	67*	81*	88*	84*	84*	35	46
CN(C(=S)Nc1ccccc1)c1ccccc1	24	0	-4	8	0	-10	x	x	x	x	x
O=C(Nc1ccc2c(c1)CCC2)c1cc2ccccc2o1	7	3	45	4	68*	77*	61*	65*	87*	48	58*
COc1ccc(C=NNC(=O)c2cc(C)oc2C)cc1O	-1	-2	80*	x	86*	79*	88*	85*	96*	94*	83*
NS(=O)(=O)c1ccc(N2N=C(c3ccccc3)CC2c2ccccc2Cl)cc1 (centres undefined)	-376	-27	x	x	-7	x	x	x	x	x	x
Cc1cc(C)nc(N/N=C/c2sccc2C)n1	2	0	5	9	5	-15	x	x	x	x	x
Clc1cccc(-c2cc3nc4c(c(NCc5ccco5)n3n2)CCCC4)c1	-266	-4	53*	-16	26	81*	-4	8	3	7	4
O=C1CN(C(=O)COC(=O)c2ccc([N+](=O)[O-])s2)c2ccccc2N1	26	-1	65*	x	29	53*	2	85*	44	4	0
COc1ccc(/C=C(\C#N)C(=O)c2cccn2C)cc1	18	-3	69*	-1	78*	79*	87*	87*	94*	72*	82*
Cc1ccnc(Nc2nc(-c3ccccc3)cs2)c1	14	1	81*	-1	85*	90*	13	64*	85*	44	-4
CSc1ncnc2c1ncn2CCCN1CCN(C(=O)C2CC2)CC1	4	0	x	x	x	x	x	x	x	x	x
CCCCC(=O)N1CCN(c2nc3ccc(F)cc3s2)CC1	1	3	73*	6	82*	84*	78*	75*	95*	89*	49
Oc1ccc(Br)cc1/C=N/n1c(-c2ccccc2)n[nH]c1=S	3	-28	-11	-7	-12	-6	x	x	x	x	x
O=c1[nH]c(CSc2ncnc3sc(-c4ccccc4)cc23)nc2ccccc12	-168	-31	-8	-3	-4	-1	x	x	x	x	x
COc1ccc(-c2cc(C(=O)N3CCCCCC3)no2)cc1	21	2	38	-1	48	57*	41	50*	83*	56*	24
Cc1c(NC(=O)[C@@H](NC(=O)c2ccc(Cl)c([N+](=O)[O-])c2)C(C)C)c(=O)n(-c2ccccc2)n1C	24	3	-2	x	6	-22	x	x	x	x	x
COc1cc(/C=N/NC(N)=S)ccc1OCC(=O)Nc1ccc(C)c(C)c1	-1	2	-2	1	-8	3	x	x	x	x	x
CC(=O)Nc1ccc(Oc2ccc(S(=O)(=O)N3CCCC3)cn2)cc1	21	2	0	x	-3	4	x	x	x	x	x
CC(=O)Oc1ccc2occ(C(=O)c3ccccc3)c2c1	8	-1	32	4	31	32	x	x	x	x	x
SMILES	SENP8 block-1	SENP1 FRET inh	SENP8 block-2	Platelet DG rel	SENP7 inh	SENP6 inh	SENP8 confirm	SENP6 conf	SENP7 confirm	Casp3 SENP sel	Luc interf
Fc1ccc(NC(=S)Nc2cccc3ccccc23)cc1F	-388	-8	48	46	21	62*	11	6	16	11	9
Nc1cccc2c(O)cccc12	-391	-8	30	0	23	68*	8	24	10	9	1
O=C(Nc1ccccc1Br)c1cc(=O)c2ccccc2o1	2	2	0	-35	13	18	x	x	x	x	x
CCSC(=Nc1ccccc1)N1CCOCC1	23	0	-9	-2	-11	-13	x	x	x	x	x
CN(C)c1ccc(/C=C/C(=O)c2ccc(O)cc2)cc1	-434	-26	x	x	x	x	x	x	x	x	x
CC(=O)Nc1cccc(NC(=O)c2ccccc2Cl)c1	-2	2	x	x	x	x	x	x	x	x	x
COC(=O)c1ccc2nc(-c3ccc4c(c3)OCO4)cn2c1	-404	0	50	6	78*	-1	16	17	40	58*	20
COc1ccc(C2=NN(CN3C(=O)C(=O)c4ccccc43)C(c3ccc(C)cc3)C2)cc1 (centres undefined)	7	-6	-7	1	-9	-1	x	x	x	x	x
O=[N+]([O-])c1cccc(/C=N/Nc2ccccn2)c1	24	2	26	6	55*	56*	-2	-5	74*	17	-2
O=C(NC(=S)Nc1nc2ccc(F)cc2s1)c1ccco1	12	-2	12	4	62*	69*	13	13	10	4	2
